In ChEMBL document CHEMBL1134345, “Coumarin and chromen-4-one analogues as tautomerase inhibitors of macrophage migration inhibitory factor: discovery and X-ray crystallography” (J Med Chem, 2001):

Target: T1, Macrophage migration inhibitory factor (Homo sapiens, UniProt P14174)
T1 sequence (P14174 whole entry): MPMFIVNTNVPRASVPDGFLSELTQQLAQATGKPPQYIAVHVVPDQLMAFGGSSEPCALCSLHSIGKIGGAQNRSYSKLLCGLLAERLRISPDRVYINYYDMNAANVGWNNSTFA
Assay: Inhibitory activity against tautomerase macrophage migration inhibitory factor (MIF)
Outline: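 Recombinant human MIF at 4 ug/mL final, in sodium phosphate buffer pH 6.0. Inhibitors were added in DMSO (1% v/v final). The reaction was started with freshly made D-dopachrome (D-DOPA oxidized with periodate, 1:2) at 0.25–0.5 mM. The A475 decrease was followed for 10 min. Initial rates were corrected for the uncatalyzed rate without MIF. Ki came from three-dimensional nonlinear regression.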

Point of comparison: `N#Cc1cc2ccc(O)cc2oc1=O`, Ki 2900 nM. Against it:
- O=C(O)/C=C/c1ccc(O)cc1F — within 1.5-fold, 2600 nM
- O=C(COC(=O)c1cc2ccccc2oc1=O)c1ccccc1 — 1.8-fold lower, 1600 nM
- O=c1oc2cc(O)ccc2cc1-c1nc(-c2ccc3c(c2)OCO3)cs1 — 1.9-fold lower, 1500 nM
- CN(C)c1ccc(/C=C2\C(=O)Oc3ccccc3C2=O)cc1 — 2.1-fold higher, 6200 nM
- CC(=O)c1cc2ccc(O)cc2oc1=O — within 1.5-fold, 4300 nM
- O=c1oc2ccccc2cc1-c1csc(-c2cc3ccc(O)cc3oc2=O)n1 — 10-fold lower, 280 nM
- CCOC(=O)CC(=O)c1cc2ccc(O)cc2oc1=O — 2-fold higher, 5800 nM
- O=c1oc2cc(O)ccc2cc1-c1ccccc1 — 6.2-fold lower, 470 nM
- Cc1nc(-c2cc3ccc(O)cc3oc2=O)cs1 — within 1.5-fold, 2100 nM
- Cc1csc(-c2cc3ccc(O)cc3oc2=O)n1 — within 1.5-fold, 3100 nM
- NC(=S)c1cc2ccc(O)cc2oc1=O — 5.3-fold lower, 550 nM

Point of comparison: `CCCCCCS` [HEXANETHIOL], IC50 0.0174 mM. Against it:
- CCCCCCSC[C@H](NC(=O)CC[C@H](N)C(=O)O)C(=O)NCC(=O)O — 190-fold higher, 3.3 mM

Target: T1, Macrophage migration inhibitory factor
Assay: Binding activity towards the active site of macrophage migration inhibitory factor (MIF)

Compound `CCCCCCSC[C@H](NC(=O)CC[C@H](N)C(=O)O)C(=O)NCC(=O)O` has a Kd of 2.5 mM.
